≈ marks a conversion by molar mass, not a printed value.
Tests used:
Type in all cases: functional
Settings in all cases: 168 h
[1] = system: Mycobacterium tuberculosis; assay: Antitubercular activity against rifampin-resistant Mycobacterium tuberculosis H37Rv ATCC 27294 after 7 days by microplate alamar blue assay
How it was run: (§1)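 12.8 mM DMSO stocks; two-fold dilutions in Middlebrook 7H12 broth, final 128 to 0.5 µM. Inoculum 2 × 10⁵ cfu/mL, 37 °C. On day 7, Tween 80 plus Alamar Blue added; fluorescence read (ex 530/em 590 nm) after 16-24 h more. MIC = lowest concentration giving ≥90% fluorescence drop versus bacteria-only controls; mean of two runs. RMP and INH positive controls.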

[2] = system: Mycobacterium tuberculosis; assay: Antitubercular activity against isoniazid-resistant Mycobacterium tuberculosis H37Rv ATCC 27294 after 7 days by microplate alamar blue assay; how it was run: as §1
[3] = system: Mycobacterium tuberculosis; assay: Antitubercular activity against streptomycin-resistant Mycobacterium tuberculosis H37Rv ATCC 27294 after 7 days by microplate alamar blue assay; how it was run: as §1

CCOC(=O)c1cc(-c2cccc(Oc3cc(C(F)(F)F)nc4ccccc34)c2)on1
MIC [1]: 1.27 µM (≈ 0.544 µg/mL) | MIC [2]: 1.63 µM (≈ 0.698 µg/mL) | MIC [3]: 1.4 µM (≈ 0.6 µg/mL)

CCOC(=O)c1cc(COc2cc(C(F)(F)F)nc3cc(C(F)(F)F)cc(C(F)(F)F)c23)on1
MIC [1]: 0.99 µM (≈ 0.497 µg/mL) | MIC [2]: 0.98 µM (≈ 0.492 µg/mL) | MIC [3]: 1.55 µM (≈ 0.779 µg/mL)

NNC(=O)c1ccncc1 [ISONIAZID]
MIC [1]: 0.43 µM (≈ 0.059 µg/mL) | MIC [2]: > 128 µM | MIC [3]: 0.45 µM (≈ 0.0617 µg/mL)

CO[C@H]1/C=C/O[C@@]2(C)Oc3c(C)c(O)c4c(O)c(c(/C=N/N5CCN(C)CC5)c(O)c4c3C2=O)NC(=O)/C(C)=C\C=C\[C@H](C)[C@H](O)[C@@H](C)[C@@H](O)[C@@H](C)[C@H](OC(C)=O)[C@@H]1C [RIFAMPIN]
MIC [1]: > 32 µM | MIC [2]: 0.06 µM (≈ 0.0494 µg/mL) | MIC [3]: 0.05 µM (≈ 0.0411 µg/mL)

CN[C@@H]1[C@H](O[C@H]2[C@H](O[C@H]3[C@H](O)[C@@H](O)[C@H](N=C(N)N)[C@@H](O)[C@@H]3N=C(N)N)O[C@@H](C)[C@]2(O)C=O)O[C@@H](CO)[C@H](O)[C@H]1O [STREPTOMYCIN]
MIC [1]: 0.2 µM (≈ 0.116 µg/mL) | MIC [2]: 0.38 µM (≈ 0.221 µg/mL) | MIC [3]: > 32 µM

Source: ChEMBL document CHEMBL1153363, “Structure-activity relationships for a series of quinoline-based compounds active against replicating and nonreplicating Mycobacterium tuberculosis” (J Med Chem, 2009)
